# Reference: ChEMBL document CHEMBL1250424, “Design, synthesis and evaluation of 2-amino-4-m-bromoanilino-6-arylmethyl-7H-pyrrolo[2,3-d]pyrimidines as tyrosine kinase inhibitors and antiangiogenic agents” (Bioorg Med Chem, 2010)
# Tests used:
# [1] = target: Epidermal growth factor receptor (Homo sapiens, UniProt P00533); experiment: Inhibition of EGFR expressed in human A431 cells; format: cell-based, A-431
# [2] = target: Vascular endothelial growth factor receptor 2 (Homo sapiens, UniProt P35968); experiment: Inhibition of VEGFR2 expressed in human A431 cells; format: cell-based, A-431
# [3] = target: Platelet-derived growth factor receptor beta (Homo sapiens, UniProt P09619); experiment: Inhibition of PDGFRbeta expressed in human A431 cells; format: cell-based, A-431
# A-431 = experiment: Cytotoxicity against human A431 cells; format: functional, cell-based
# Method in brief: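 Growth inhibition of A431 cells, which over-express EGFR, measured in culture. Cisplatin was run in each evaluation as the reference standard. Each assay was performed 2-3 times, with 4-5 replicates per assay.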
# [4] = Antiangiogenic activity in fertilized chicken egg by CAM assay; format: functional, Gallus gallus
# Chain of Platelet-derived growth factor receptor beta (P09619 whole entry): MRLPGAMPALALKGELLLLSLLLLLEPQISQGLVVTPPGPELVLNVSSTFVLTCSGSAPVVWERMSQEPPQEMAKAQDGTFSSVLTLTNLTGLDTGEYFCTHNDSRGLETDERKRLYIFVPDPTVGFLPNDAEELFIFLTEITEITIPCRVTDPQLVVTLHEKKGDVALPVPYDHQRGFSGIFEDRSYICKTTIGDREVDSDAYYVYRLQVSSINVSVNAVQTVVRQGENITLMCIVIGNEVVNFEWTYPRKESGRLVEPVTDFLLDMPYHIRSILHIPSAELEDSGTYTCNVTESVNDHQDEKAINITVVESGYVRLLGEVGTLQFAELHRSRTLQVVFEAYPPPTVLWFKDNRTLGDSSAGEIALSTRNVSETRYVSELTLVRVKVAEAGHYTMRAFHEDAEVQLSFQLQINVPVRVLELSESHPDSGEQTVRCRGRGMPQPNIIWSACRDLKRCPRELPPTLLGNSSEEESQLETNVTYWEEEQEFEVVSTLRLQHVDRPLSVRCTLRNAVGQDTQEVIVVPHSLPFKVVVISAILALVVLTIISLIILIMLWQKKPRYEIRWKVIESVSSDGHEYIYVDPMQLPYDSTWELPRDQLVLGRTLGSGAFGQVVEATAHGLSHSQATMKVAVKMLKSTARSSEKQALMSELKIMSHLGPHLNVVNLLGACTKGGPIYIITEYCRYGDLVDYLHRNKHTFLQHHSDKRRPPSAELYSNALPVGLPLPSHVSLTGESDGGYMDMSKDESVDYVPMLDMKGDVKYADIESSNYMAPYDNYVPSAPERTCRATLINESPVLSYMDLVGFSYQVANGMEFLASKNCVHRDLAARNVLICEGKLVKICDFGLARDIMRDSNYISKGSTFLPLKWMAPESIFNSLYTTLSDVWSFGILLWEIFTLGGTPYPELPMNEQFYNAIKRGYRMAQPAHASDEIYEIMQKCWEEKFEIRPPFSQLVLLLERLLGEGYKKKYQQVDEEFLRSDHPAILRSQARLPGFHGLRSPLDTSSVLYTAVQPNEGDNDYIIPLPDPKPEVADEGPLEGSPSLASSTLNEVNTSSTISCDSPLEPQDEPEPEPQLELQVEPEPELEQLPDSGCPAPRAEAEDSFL
# Chain of Epidermal growth factor receptor (P00533 whole entry): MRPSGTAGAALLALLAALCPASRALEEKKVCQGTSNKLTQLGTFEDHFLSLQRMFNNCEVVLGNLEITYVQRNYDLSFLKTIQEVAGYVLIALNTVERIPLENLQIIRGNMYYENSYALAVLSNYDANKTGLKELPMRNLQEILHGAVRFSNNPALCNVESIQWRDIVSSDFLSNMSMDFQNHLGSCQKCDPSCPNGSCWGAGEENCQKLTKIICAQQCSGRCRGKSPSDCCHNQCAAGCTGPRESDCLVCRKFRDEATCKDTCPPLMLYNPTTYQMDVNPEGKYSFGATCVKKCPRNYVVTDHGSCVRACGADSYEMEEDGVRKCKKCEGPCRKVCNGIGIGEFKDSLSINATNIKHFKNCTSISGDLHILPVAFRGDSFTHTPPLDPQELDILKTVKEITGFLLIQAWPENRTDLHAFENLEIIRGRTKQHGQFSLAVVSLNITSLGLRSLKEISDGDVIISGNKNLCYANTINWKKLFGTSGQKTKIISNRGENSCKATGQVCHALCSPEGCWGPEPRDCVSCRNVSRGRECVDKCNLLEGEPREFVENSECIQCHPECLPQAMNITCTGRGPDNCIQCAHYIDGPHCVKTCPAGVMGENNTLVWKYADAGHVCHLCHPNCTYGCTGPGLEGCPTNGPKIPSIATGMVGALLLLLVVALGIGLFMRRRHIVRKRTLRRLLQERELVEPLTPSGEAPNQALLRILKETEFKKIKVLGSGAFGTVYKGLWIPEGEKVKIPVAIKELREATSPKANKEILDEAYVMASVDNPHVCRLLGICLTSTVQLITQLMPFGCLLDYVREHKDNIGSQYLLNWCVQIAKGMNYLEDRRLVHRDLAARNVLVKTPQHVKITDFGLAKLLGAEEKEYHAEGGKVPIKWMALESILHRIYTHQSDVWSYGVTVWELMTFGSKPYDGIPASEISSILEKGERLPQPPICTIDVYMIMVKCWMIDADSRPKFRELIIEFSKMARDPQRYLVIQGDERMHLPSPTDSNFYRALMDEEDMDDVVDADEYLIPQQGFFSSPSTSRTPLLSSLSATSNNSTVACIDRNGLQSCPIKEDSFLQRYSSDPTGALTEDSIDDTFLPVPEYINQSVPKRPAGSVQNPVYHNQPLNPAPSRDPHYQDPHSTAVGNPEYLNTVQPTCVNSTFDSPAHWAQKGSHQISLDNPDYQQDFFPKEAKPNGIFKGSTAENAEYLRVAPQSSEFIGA
# Chain of Vascular endothelial growth factor receptor 2 (P35968 whole entry): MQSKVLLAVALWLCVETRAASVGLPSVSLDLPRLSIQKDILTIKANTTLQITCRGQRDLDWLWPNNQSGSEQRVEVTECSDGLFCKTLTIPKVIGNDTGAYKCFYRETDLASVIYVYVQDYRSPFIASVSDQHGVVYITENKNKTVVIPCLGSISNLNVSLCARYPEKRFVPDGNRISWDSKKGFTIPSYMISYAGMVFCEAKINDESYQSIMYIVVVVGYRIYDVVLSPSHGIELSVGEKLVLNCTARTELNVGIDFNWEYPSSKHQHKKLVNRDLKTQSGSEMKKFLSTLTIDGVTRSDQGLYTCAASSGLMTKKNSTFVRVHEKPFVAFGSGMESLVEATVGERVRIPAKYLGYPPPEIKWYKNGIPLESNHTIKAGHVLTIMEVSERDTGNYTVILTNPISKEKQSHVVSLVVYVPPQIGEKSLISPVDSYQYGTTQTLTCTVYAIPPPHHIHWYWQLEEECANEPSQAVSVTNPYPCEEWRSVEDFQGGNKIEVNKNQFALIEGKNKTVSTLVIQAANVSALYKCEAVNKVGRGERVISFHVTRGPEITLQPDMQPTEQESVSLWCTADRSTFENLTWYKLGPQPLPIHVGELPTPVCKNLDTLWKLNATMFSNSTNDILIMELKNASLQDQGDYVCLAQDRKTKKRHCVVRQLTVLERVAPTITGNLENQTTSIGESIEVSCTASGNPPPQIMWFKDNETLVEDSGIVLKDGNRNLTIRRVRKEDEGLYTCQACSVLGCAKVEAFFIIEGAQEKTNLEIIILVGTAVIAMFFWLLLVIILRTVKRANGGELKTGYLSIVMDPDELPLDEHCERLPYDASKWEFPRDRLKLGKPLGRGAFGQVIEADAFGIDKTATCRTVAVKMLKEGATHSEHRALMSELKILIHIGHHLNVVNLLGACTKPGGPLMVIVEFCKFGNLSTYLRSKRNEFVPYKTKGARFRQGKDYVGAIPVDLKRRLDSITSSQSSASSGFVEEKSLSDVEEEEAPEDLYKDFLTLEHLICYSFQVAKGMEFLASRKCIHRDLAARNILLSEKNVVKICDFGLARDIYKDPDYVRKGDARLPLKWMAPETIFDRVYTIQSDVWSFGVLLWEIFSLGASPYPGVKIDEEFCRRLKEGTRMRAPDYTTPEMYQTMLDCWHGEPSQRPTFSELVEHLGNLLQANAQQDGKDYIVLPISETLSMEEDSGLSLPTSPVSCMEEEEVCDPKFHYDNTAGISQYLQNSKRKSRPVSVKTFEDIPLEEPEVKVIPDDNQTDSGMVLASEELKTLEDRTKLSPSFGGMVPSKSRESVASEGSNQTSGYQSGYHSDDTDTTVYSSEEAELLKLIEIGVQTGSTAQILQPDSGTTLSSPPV
SMILES,IC50 [1] [µM],IC50 [2] [µM],IC50 [3] [µM],IC50 [4] [µM],IC50 (A-431) [µM]
COc1ccc(OC)c(Cc2cc3c(Nc4cccc(Br)c4)nc(N)nc3n2C)c1,> 200,> 200,348,3.3,35.6
COc1ccc(OC)c(Cc2cc3c(Nc4cccc(Br)c4)nc(N)nc3[nH]2)c1,,0.62,,1.32,
CN(c1cccc(Br)c1)c1nc(N)nc2c1cc(Cc1ccccc1)n2C,254,> 200,71.7,2.6,50.9
Cc1ccccc1Cc1cc2c(Nc3cccc(Br)c3)nc(N)nc2[nH]1,,0.25,,,
Cn1c(Cc2ccccc2)cc2c(Nc3cccc(Br)c3)nc(N)nc21,> 200,> 200,2.8,6.22,27.9

# Further lines, with some results ahead:
IC50 [1] [µM],IC50 [2] [µM],IC50 [3] [µM],IC50 [4] [µM],SMILES,IC50 (A-431) [µM]
1.2,> 200,> 500,1.6,Cc1ccccc1Cc1cc2c(N(C)c3cccc(Br)c3)nc(N)nc2n1C,226
53.1,89.2,> 500,1.56,CN(c1cccc(Br)c1)c1nc(N)nc2[nH]c(Cc3ccccc3)cc12,45.7
0.5,> 200,> 500,2.05,COc1ccc(OC)c(Cc2cc3c(N(C)c4cccc(Br)c4)nc(N)nc3n2C)c1,94.1
31.2,> 200,34.8,0.93,Cc1ccccc1Cc1cc2c(N(C)c3cccc(Br)c3)nc(N)nc2[nH]1,> 500
144,> 200,1.3,0.83,COc1ccc(OC)c(Cc2cc3c(N(C)c4cccc(Br)c4)nc(N)nc3[nH]2)c1,197
12.8,116,> 500,3,Cc1ccccc1Cc1cc2c(Nc3cccc(Br)c3)nc(N)nc2n1C,204
